Published values pooled from the literature.
Each line is one published result; the experiments were not run side by side.
Effect on: binding
tspO: tspO (Cereibacter sphaeroides, UniProt Q9RFC8)
PIK3CG: Phosphatidylinositol 4,5-bisphosphate 3-kinase catalytic subunit gamma isoform (PIK3CG, Homo sapiens, UniProt P48736)
CREBBP bromodomain: CREB-binding protein, bromodomain (CREBBP, Homo sapiens, UniProt Q92793)

With Nc1nc2c(ncn2[C@@H]2O[C@H](COP(=O)(O)OP(=O)(O)O)[C@@H](OP(=O)(O)OP(=O)(O)O)[C@H]2O)c(=O)[nH]1 the Kd was 52000 nM (gpmA (Escherichia coli, UniProt P62707); ITC).
With C=CC1=C(C)C2=Cc3c(C=C)c(C)c4[n]3[Fe]([Cl])[n]3c(c(C)c(CCC(=O)O)c3=CC3=NC(=C4)C(C)=C3CCC(=O)O)=CC1=N2 the Kd was 900 nM (tspO; fluorescence).
The Kd of CCC(=O)N1CCC(C(=O)N(C)CC(=O)N2CCN(c3nc(-c4cnc(N)nc4C(F)F)nc(N4CCOCC4)n3)CC2)CC1 is reported as 16 nM (PIK3CG; competition with immobilised ligand).
CCOc1cc(-c2nncn2C)ccc1Nc1ncc2cc(C)nc(NCC(C)(C)C)c2n1 has a Kd of > 10000 nM (Mitogen-activated protein kinase kinase kinase 15 (MAP3K15, Homo sapiens, UniProt Q6ZN16); competition with immobilised ligand).
The Kd of C=CC1=C(C)c2cc3[nH]c(cc4nc(cc5[nH]c(cc1n2)c(C)c5CCC(=O)O)C(CCC(=O)O)=C4C)c(C)c3C=C is reported as 900 nM (tspO; fluorescence).
For CCCc1cc(N=Nc2cc(S(=O)(=O)O)c(C)cc2C)ccc1O, the Kd was 97000 nM (CREBBP bromodomain; fluorescence).
With CC1=C(/C=C/C(C)=C/C=C/C(C)=C/C=O)C(C)(C)CCC1 the Kd was 104 nM (Cellular retinoic acid-binding protein 2 (CRABP2, Homo sapiens, UniProt P29373, L122E/R133K); fluorescence).
With OC[C@H]1OC(O)[C@H](O)[C@@H](O)[C@@H]1O (stereo partly drawn) the Kd was 3260 nM (Nucleolar RNA helicase 2 (Homo sapiens, UniProt Q9NR30); MST).
Cn1cc(C(=O)Nc2cccc(C(=O)O)c2)ccc1=O has a Kd of 4100 nM (CREBBP bromodomain; competition with immobilised ligand).
Cc1cc(/N=N/c2ccc(S(=O)(=O)O)cc2)ccc1O gave a Kd of 76000 nM (CREBBP bromodomain; fluorescence).
Cc1cc2c(NC(=O)c3cccc(C(=O)O)c3)cccc2nn1 gave a Kd of 1100 nM (CREBBP bromodomain; competition with immobilised ligand).
CCC(=O)N1CCC(C(=O)NCC(=O)N2CCN(c3nc(-c4cnc(N)nc4C(F)F)nc(N4CCOCC4)n3)CC2)CC1 has a Kd of 1.3 nM (PIK3CG; competition with immobilised ligand).
